In the library only some 2.3% were active in any assay of this set; here they are far more common.
TRPC4 agonist: activators of mouse TRPC4 channel, primary screen, Fluo4 calcium, HEK293 TRPC4beta/mu-opioid cells; B-score at 10 µM; 310,000 compounds, 0.49% hits; Fluo4 calcium fluorescence; hits give high values; AID 2237, 2010;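 active = B-score above 5 SD of library B-scores, and initial fluorescence ratio not above library mean plus 5 SD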;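 note: positive B-score marks a calcium rise read as TRPC4 activation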
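Material: HEK293 stable line with TRPC4beta plus mu-opioid receptor; technique: Fluo4 calcium-sensitive dye fluorescence, kinetic, 1 Hz baseline; timing: Fluo4 dye loading 45 min at room temperature, 110 s recording; controls: assay buffer as low control, maximal DAMGO as high control; read-out: integrated baseline-normalised fluorescence ratio, converted to per-well B score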
TRPC6 act: mouse TRPC6 channel activators, primary screen, cell-based, HEK293, membrane potential dye; Short transient receptor potential channel 6 (Mus musculus), Q61143; HEK293-TRPC6 membrane potential dye fluorescence; hits give high values; B-score at 10 µM; 310,000 compounds, 0.13% hits;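 active = B-score of the integrated fluorescence ratio above library mean plus 3 SD, and starting fluorescence ratio within library mean plus 5 SD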;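 note: higher score means more depolarization so channel activation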
TRPC6 inhibitor: mouse TRPC6 channel inhibitors, primary screen, cell-based, HEK293, membrane potential dye. Short transient receptor potential channel 6 (Mus musculus), Q61143. ACh-evoked depolarization; hits give low values. B-score at 10 µM. 310,000 compounds, 1.1% hits. AID 2553, 2010;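 active = B-score under library mean minus 3 SD, initial fluorescence not abnormally high, positive integrated signal ratio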;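 note: B-score derived from integrated fluorescence ratio over the kinetic read; more negative B-score means stronger inhibition of depolarization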
TRPC4 PAM: positive allosteric modulators of TRPC4, primary screen, cell-based, mouse TRPC4beta, HEK293 mu-opioid, Fluo-4 calcium; Short transient receptor potential channel 4 (Mus musculus), Q9QUQ5; DAMGO EC20, Fluo-4 Ca2+ flux; hits give high values; B-score at 10 µM; 310,000 compounds, 0.42% hits;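 active = B-score of calcium response area above 5 SD of library B-scores, with initial fluorescence ratio within 5 SD of library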;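 note: B-score of integrated fluorescence ratio over time as area under calcium response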
TRPC4 inh: inhibitors of mouse TRPC4 channel, primary screen, Fluo4 calcium, HEK293 TRPC4beta/mu-opioid cells. B-score at 10 µM. DAMGO-evoked Fluo4 calcium flux; hits give low values. Short transient receptor potential channel 4 (Mus musculus), Q9QUQ5. 300,000 compounds, 0.39% hits. AID 2247, 2010;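 active = B-score over 3 SD under the library average, no early fluorescence shift, positive overall ratio signal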
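Material: HEK293 cells with stable TRPC4beta plus mu-opioid receptor expression; probe or stimulus: DAMGO in two steps, submaximal then maximal; technique: Fluo4 calcium fluorescence by kinetic imaging, 5 s 1 Hz baseline; measure: integrated fluorescence ratio relative to baseline, converted to per-well B score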
TRPC4 spec 2: second selectivity test of TRPC6 inhibitors: effect on mouse TRPC4 | shares compounds with TRPC6 inhibitor | HEK293 TRPC4/MOR, membrane potential dye fluorescence; channel activated by saturating DAMGO dose | inhibition, % at 10 µM | 920 compounds, 42% hits | AID 2776;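 active = compounds whose fluorescence signal differed from control wells by over 3 SD, either direction, in both duplicate plates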
TRPC4 spec: mouse TRPC4 modulation by TRPC6 hits, confirmation, selectivity assay for TRPC6 inhibitor project, cell-based, HEK293 TRPC4/mu-opioid, membrane potential dye; shares compounds with TRPC6 inhibitor; membrane potential fluorescence; activity change, negative = inhibition, % at 10 µM; 920 compounds, 61% hits; AID 2777, 2010;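 active = rise or fall in signal beyond 3 SD of buffer-only wells in both replicate plates, either sign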;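 note: integrated kinetic ratio of fluorescence range over baseline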
HEK293 MPD ctr 2-1: nonspecific membrane potential effects, parental HEK293, confirmation, counter-screen for TRPC6 inhibitor project, cell-based, second counter screen; signal change vs control, % at 10 µM; shares compounds with TRPC6 inhibitor; AID 2779, 2010; parental HEK293 membrane potential dye fluorescence; maximal acetylcholine challenge after compound addition; 920 compounds, 31% hits;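 active = membrane potential signal moving either way by over 3 SD of the maximum-effect control, in both duplicate plates, meaning non-specific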
HEK293 MPD ctr-1: membrane potential modulation in parental HEK293, confirmation, counter-screen for TRPC6 inhibitor project, cell-based. 920 compounds, 60% hits. membrane potential signal change, % at 10 µM. parental HEK293 membrane potential dye fluorescence. shares compounds with TRPC6 inhibitor;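 active = membrane potential signal shifting up or down by more than 3 SD of buffer-only wells, on both duplicate plates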
HEK293 MPD ctr-2: parental HEK293 membrane potential modulation, confirmation, counter-screen for TRPC6 modulator project, cell-based | AID 488924, 2010 | 2,400 compounds, 51% hits | shares compounds with TRPC6 inhibitor | membrane potential signal change, % at 10 µM | membrane potential dye fluorescence;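 active = membrane potential signal moves up or down beyond 5 SD from buffer-only wells, on both duplicate plates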
HEK293 MPD ctr 2-2: second counter-screen for TRPC6 modulators: effect in parental HEK293 cells | shares compounds with TRPC6 inhibitor | membrane potential dye fluorescence; after compound, maximal acetylcholine stimulation | inhibition, % at 10 µM | 2,400 compounds, 14% hits;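 active = membrane potential signal drops by more than 5 SD from the mean control signal, in both duplicate plates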;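 note: plate controls were acetylcholine ECmax control wells for no effect and buffer only wells for full effect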
TRPC4/MOR mod: TRPC4 modulation by TRPC6 hit compounds, confirmation, selectivity assay for TRPC6 modulator project, cell-based, HEK293 TRPC4/mu-opioid, membrane potential dye, mouse; shares compounds with TRPC6 inhibitor; membrane potential fluorescence; percent change from control (negative = decrease, positive = increase), % at 10 µM; 2,400 compounds, 69% hits; AID 488927, 2010;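 active = membrane potential signal moved up or down beyond 5 SD of buffer control wells, in both duplicate plates, actives on both sides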;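 note: plate controls were assay buffer wells for no effect and DAMGO maximal-effect wells for full effect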
TRPC4/MOR inh 2: second check of whether TRPC6 modulators also affect mouse TRPC4; shares compounds with TRPC6 inhibitor; inhibition, % at 10 µM; 2,400 compounds, 55% hits; AID 488928; HEK293 TRPC4/mu-opioid, membrane potential dye fluorescence; stimulated with maximal-effect DAMGO;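 active = drop in membrane potential signal beyond 5 SD of the control wells in both duplicate plates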;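 note: TRPC4 counter screen for TRPC6 hits run under conditions tuned for TRPC6 not TRPC4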
TRPC6 inh conf: mouse TRPC6 channel inhibitors, confirmation, HEK293 cells, membrane potential dye, duplicate | shares compounds with TRPC6 inhibitor | ACh-evoked depolarization | inhibition, % at 10 µM | 3,300 compounds, 43% hits | AID 488960, 2010;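 active = fluorescence ratio falls more than 5 SD below the full-stimulation control mean, in both duplicate runs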;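 note: integrated fluorescence ratio of peak minus minimum over baseline after agonist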
TRPC6 act conf: mouse TRPC6 channel activators, confirmation, HEK293 cells, membrane potential dye, duplicate; shares compounds with TRPC6 inhibitor; HEK293-TRPC6 membrane potential dye fluorescence, FDSS; 2,800 compounds, 11% hits; activation, % at 10 µM;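 active = ratio signal rise beyond 5 SD above unstimulated control wells' mean, seen in both duplicate runs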;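 note: plate controls were buffer EC0 wells for no effect and acetylcholine ECmax response for full effect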
Active calls of the source: *; i = inactive; nt = not tested or not shown.

SMILES	TRPC4 agonist	TRPC6 act	TRPC6 inhibitor	TRPC4 PAM	TRPC4 inh	TRPC4 spec 2	TRPC4 spec	HEK293 MPD ctr 2-1	HEK293 MPD ctr-1	HEK293 MPD ctr-2	HEK293 MPD ctr 2-2	TRPC4/MOR mod	TRPC4/MOR inh 2	TRPC6 inh conf	TRPC6 act conf
Cc1cc(C)c2nc(N3CCC(C(=O)NCCCN4CCCCC4)CC3)sc2c1	i	i	-8.8*	i	i	74%*	2.6%*	i	2.9%*	nt	nt	nt	nt	52%*	i
CN1CCN(c2ncccc2S(=O)(=O)N2CCCCC2)CC1	i	i	-7*	i	i	i	-0.1%*	-41%*	0.9%*	nt	nt	nt	nt	78%*	i
N=c1c2c(n(Cc3ccc(F)cc3)c3c1CCC3)CCC2	i	i	-5.8*	i	i	nt	nt	nt	nt	-192%*	i	-32%*	62%*	i	i
CCOC(=O)C1(Cc2cccc(F)c2)CCN(CCCn2cccn2)CC1	i	i	i	i	i	nt	nt	nt	nt	nt	nt	nt	nt	nt	nt
COc1ccc(S(=O)(=O)N2CCCCCC2)cc1NC(=O)c1c2c(nc3ccccc13)CCN(Cc1ccccc1)C2	i	i	i	i	i	nt	nt	nt	nt	nt	nt	nt	nt	nt	nt
Cc1ccc2nc(NCc3ccccc3)[nH]c2c1	i	i	-6.5*	i	-5*	nt	nt	nt	nt	i	i	i	98%*	49%*	i
O=Cc1ccc2ccc3cccnc3c2n1	i	i	-9.8*	i	i	nt	nt	nt	nt	-386%*	95%*	-60%*	68%*	78%*	i
